Source: ChEMBL document CHEMBL5360615, “Pharmacological and Physicochemical Properties Optimization for Dual-Target Dopamine D3 (D3R) and μ-Opioid (MOR) Receptor Ligands as Potentially Safer Analgesics” (J Med Chem, 2023)
Activity calls are given as the source filed them. The rule behind the calls is not given here.

Tests used:
Mu-type opioid receptor [1] = molecular target: Mu-type opioid receptor (Homo sapiens, UniProt P35372); experiment: Displacement of [3H]-DAMGO from human MOR receptor expressed in HEK293T cell membrane assessed as inhibition constant incubated for 60 mins by MicroBeta scintillation counting method; type: cell membranes
In short: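 HEK293 cells stably expressing human MOR, grown in DMEM with 10% FBS and hygromycin B; membranes prepared from confluent cells. Binding buffer 50 mM Tris, 5 mM MgCl2, pH 7.4. Nonspecific binding with 10 μM naloxone. 60 min at RT, then GF/C filtration.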

D(3) dopamine receptor [2] = molecular target: T1, D(3) dopamine receptor (Homo sapiens, UniProt P35462); experiment: Displacement of [3H]N-methylspiperone from human D3R receptor expressed in HEK293T cell membrane assessed as inhibition constant incubated for 60 mins by MicroBeta scintillation counting method; type: cell membranes
D(2) dopamine receptor = D(2) dopamine receptor (Homo sapiens, UniProt P14416); experiment: Displacement of [3H]N-methylspiperone from human D2L receptor expressed in HEK293T cell membrane assessed as inhibition constant incubated for 60 mins by MicroBeta scintillation counting method; type: cell membranes
[3] = molecular target: Mu-type opioid receptor (Mus musculus) (UniProt P42866); experiment: Agonist activity at Rluc8 fused mouse MOR transfected in HEK293T cells coexpressing wild type GRK2 assessed as arrestin-3 recruitment at 10 uM using coelenterazine as substrate incubated for 40 mins by BRET assay relative to control; type: functional, cell-based; details: filed as agonist
In short: (§1)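 HEK293T cells transiently transfected with BRET sensors (DNA:PEI 1:6), plated into poly-D-lysine plates and assayed 48 h post-transfection. Cells washed and held in D-PBS 30 min at 37 °C. Coelenterazine h 5 μM final; ligands 10 μM to 0.01 nM. […] At least three independent experiments in duplicate.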

Mu-type opioid receptor [4] = molecular target: T2, Mu-type opioid receptor (Mus musculus, UniProt P42866); experiment: Agonist activity at Rluc8 fused mouse MOR transfected in HEK293T cells assessed as Nb33 recruitment using coelenterazine as substrate incubated for 40 mins by BRET assay; type: functional, cell-based
In short: (§2)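 HEK293T cells transiently transfected with BRET sensors (DNA:PEI 1:6), plated into poly-D-lysine plates and assayed 48 h post-transfection. Cells washed and held in D-PBS 30 min at 37 °C. Coelenterazine h 5 μM final; ligands 10 μM to 0.01 nM. At least three independent experiments in duplicate.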

Mu-type opioid receptor [5] = molecular target: T2, Mu-type opioid receptor; experiment: Agonist activity at Rluc8 fused mouse MOR transfected in HEK293T cells coexpressing wild type GRK2 assessed as arrestin-3 recruitment using coelenterazine as substrate incubated for 40 mins by BRET assay; type: functional, cell-based; in short: as §2
[6] = molecular target: Mu-type opioid receptor (Mus musculus) (UniProt P42866); experiment: (§3) Agonist activity at SNAP-tagged mouse MOR transfected in HEK293T cells coexpressing wild type Galpha-i2, venus-tagged Gbeta-1 (156 to 239 residues), venus-tagged Ggamma2 (1 to 155 residues) and Rluc8 fused masGRK3ct assessed as Galpha-i2 activation at 10 uM using coelenterazine as substrate incubated for 40 mins by BRET based GPA assay relative to control; type: functional, cell-based; details: filed as agonist; in short: as §1
Mu-type opioid receptor [7] = molecular target: T2, Mu-type opioid receptor; experiment: as §3, with “activation” for “activation at 10 uM”, “assay” for “assay relative to control”; type: functional, cell-based; in short: as §2
D(3) dopamine receptor [8] = molecular target: T1, D(3) dopamine receptor; experiment: (§4) Antagonist activity at SNAP-tagged human D3R receptor transfected in HEK293T cells coexpressing wild type Galpha-oA, venus-tagged Gbeta-1 (156 to 239 residues), venus-tagged Ggamma2 (1 to 155 residues) and Rluc8 fused masGRK3ct assessed as Galpha-oA activation using coelenterazine as substrate incubated for 40 mins in presence of quinpirole by BRET based GPA assay; type: functional, cell-based
[9] = molecular target: Mu-type opioid receptor (Mus musculus) (UniProt P42866); experiment: Agonist activity at Rluc8 fused mouse MOR transfected in HEK293T cells assessed as Nb33 recruitment at 10 uM using coelenterazine as substrate incubated for 40 mins by BRET assay relative to control; type: functional, cell-based; in short: as §1
[10] = molecular target: Mu-type opioid receptor (Mus musculus) (UniProt P42866); experiment: Partial agonist activity at Rluc8 fused mouse MOR transfected in HEK293T cells assessed as Nb33 recruitment at 10 uM using coelenterazine as substrate incubated for 40 mins by BRET assay relative to control; type: functional, cell-based; in short: as §2
Mu-type opioid receptor [11] = molecular target: T2, Mu-type opioid receptor; experiment: (§5) Partial agonist activity at Rluc8 fused mouse MOR transfected in HEK293T cells coexpressing wild type GRK2 assessed as arrestin-3 recruitment using coelenterazine as substrate incubated for 40 mins by BRET assay; type: functional, cell-based; in short: as §2
Mu-type opioid receptor [12] = molecular target: T2, Mu-type opioid receptor; experiment: (§6) Partial agonist activity at Rluc8 fused mouse MOR transfected in HEK293T cells assessed as Nb33 recruitment using coelenterazine as substrate incubated for 40 mins by BRET assay; type: functional, cell-based; in short: as §2
D(3) dopamine receptor [13] = molecular target: T1, D(3) dopamine receptor; experiment: as §4, with “Partial agonist” for “Antagonist”, “mins” for “mins in presence of quinpirole”; type: functional, cell-based
Mu-type opioid receptor [14] = molecular target: T2, Mu-type opioid receptor; experiment: as §3, with “Partial agonist” for “Agonist”, “activation” for “activation at 10 uM”, “assay” for “assay relative to control”; type: functional, cell-based; in short: as §2
[15] = molecular target: Mu-type opioid receptor (Mus musculus) (UniProt P42866); experiment: Partial agonist activity at Rluc8 fused mouse MOR transfected in HEK293T cells coexpressing wild type GRK2 assessed as arrestin-3 recruitment at 10 uM using coelenterazine as substrate incubated for 40 mins by BRET assay relative to control; type: functional, cell-based; in short: as §1
[16] = molecular target: Mu-type opioid receptor (Mus musculus) (UniProt P42866); experiment: as §3, with “Partial agonist” for “Agonist”; type: functional, cell-based; details: filed as partial agonist; in short: as §2
[17] = molecular target: Mu-type opioid receptor (Mus musculus) (UniProt P42866); experiment: as §5; type: functional, cell-based; in short: as §2
[18] = molecular target: Mu-type opioid receptor (Mus musculus) (UniProt P42866); experiment: as §6; type: functional, cell-based; in short: as §2

Sequence of D(2) dopamine receptor (P14416 whole entry, the tested form may be a part): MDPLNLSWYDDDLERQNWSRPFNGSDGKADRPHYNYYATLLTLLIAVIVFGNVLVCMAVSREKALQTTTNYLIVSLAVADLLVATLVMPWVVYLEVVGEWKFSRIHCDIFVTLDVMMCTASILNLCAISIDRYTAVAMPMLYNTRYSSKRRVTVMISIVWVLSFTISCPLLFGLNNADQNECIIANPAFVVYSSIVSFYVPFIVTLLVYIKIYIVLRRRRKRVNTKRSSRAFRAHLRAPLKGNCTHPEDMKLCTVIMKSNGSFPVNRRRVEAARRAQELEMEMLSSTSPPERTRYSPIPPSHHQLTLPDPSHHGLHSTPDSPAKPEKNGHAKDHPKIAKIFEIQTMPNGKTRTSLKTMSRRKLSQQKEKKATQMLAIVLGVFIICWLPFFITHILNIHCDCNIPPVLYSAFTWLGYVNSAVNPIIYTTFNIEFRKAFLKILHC
T1 sequence (P35462 whole entry): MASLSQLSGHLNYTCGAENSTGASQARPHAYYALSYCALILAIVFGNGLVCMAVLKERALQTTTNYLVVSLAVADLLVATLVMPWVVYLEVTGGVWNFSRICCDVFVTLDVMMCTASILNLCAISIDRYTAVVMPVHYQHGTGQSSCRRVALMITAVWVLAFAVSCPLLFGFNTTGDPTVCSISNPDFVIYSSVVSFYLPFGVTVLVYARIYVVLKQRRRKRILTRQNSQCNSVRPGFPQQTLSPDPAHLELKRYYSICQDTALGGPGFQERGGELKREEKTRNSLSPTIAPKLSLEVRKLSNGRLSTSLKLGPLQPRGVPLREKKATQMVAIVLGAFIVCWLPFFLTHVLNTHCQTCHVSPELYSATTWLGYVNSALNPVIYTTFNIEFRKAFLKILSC
Sequence of Mu-type opioid receptor (Homo sapiens, UniProt P35372) (P35372 whole entry): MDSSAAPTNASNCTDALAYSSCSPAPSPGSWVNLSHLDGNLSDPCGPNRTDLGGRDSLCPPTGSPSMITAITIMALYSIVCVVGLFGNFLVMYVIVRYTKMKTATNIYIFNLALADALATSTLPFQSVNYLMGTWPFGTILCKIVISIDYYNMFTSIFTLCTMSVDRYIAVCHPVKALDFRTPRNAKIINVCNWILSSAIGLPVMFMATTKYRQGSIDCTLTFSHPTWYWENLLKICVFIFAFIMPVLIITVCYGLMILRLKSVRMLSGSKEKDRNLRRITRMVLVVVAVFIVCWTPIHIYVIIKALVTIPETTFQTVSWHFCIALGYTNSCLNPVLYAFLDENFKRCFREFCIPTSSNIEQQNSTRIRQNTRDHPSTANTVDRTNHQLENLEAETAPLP
Sequence of Mu-type opioid receptor (Mus musculus) (P42866 whole entry, the tested form may be a part): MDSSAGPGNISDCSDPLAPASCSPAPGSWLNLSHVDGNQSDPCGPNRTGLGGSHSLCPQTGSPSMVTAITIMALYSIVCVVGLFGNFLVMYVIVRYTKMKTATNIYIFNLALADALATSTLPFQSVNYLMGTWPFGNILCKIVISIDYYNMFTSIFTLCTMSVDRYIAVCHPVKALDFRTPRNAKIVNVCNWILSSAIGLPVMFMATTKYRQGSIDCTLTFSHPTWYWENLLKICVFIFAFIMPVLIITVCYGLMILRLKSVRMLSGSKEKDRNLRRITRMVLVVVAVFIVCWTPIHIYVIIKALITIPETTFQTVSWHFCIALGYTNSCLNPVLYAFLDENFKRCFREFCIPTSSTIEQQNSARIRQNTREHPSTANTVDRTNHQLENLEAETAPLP
T2 sequence (P42866 whole entry, the tested form may be a part): as above

## FC(F)(F)c1cccc(N2CCN(CCC3(c4ccccn4)CCOCC3)CC2)n1
Mu-type opioid receptor [1]
  Ki: 1670 nM

## CN(C)C(=O)C(CCN1C[C@H](F)C[C@H]1C(=O)NCCCCN1CCN(c2cccc(Cl)c2Cl)CC1)(c1ccccc1)c1ccccc1
Mu-type opioid receptor [1]
  Ki: 787 nM

## FC(F)(F)c1cccc(N2CCN(CCCOC3(c4ccccn4)CCOC4(CCCC4)C3)CC2)n1 (stereo not given)
D(3) dopamine receptor [2]
  Ki: 286 nM
Mu-type opioid receptor [1]
  Ki: 1640 nM
D(2) dopamine receptor
  Ki: 1310 nM

## Fc1cncc(CNCC[C@@]2(c3ccccn3)CCOC3(CCCC3)C2)c1
D(3) dopamine receptor [2]
  Ki: 85100 nM
Mu-type opioid receptor [1]
  Ki: 54.7 nM
D(2) dopamine receptor
  Ki: > 100000 nM

## Clc1ccc([C@@H]2C[C@H]2NCCC2(c3ccccn3)CCOC3(CCCC3)C2)cc1 (relative stereo)
[3]
  Emax: 51.3%
Mu-type opioid receptor [4]
  EC50: 406 nM
Mu-type opioid receptor [5]
  EC50: 0.261 µM
[6]
  Emax: 97.6%
Mu-type opioid receptor [7]; read-out: EC50
  EC50: 73.4 nM
Mu-type opioid receptor [7]; read-out: pEC50 (converted)
  EC50: 72.4 nM
D(3) dopamine receptor [2]
  Ki: 361 nM
D(3) dopamine receptor [8]
  EC50: 271 nM
  IC50: 269 nM
Mu-type opioid receptor [1]
  Ki: 85.2 nM
D(2) dopamine receptor
  Ki: 5520 nM
[9]
  Emax: 24.9%

## CN(C)C(=O)C(CCN[C@@H]1C[C@H]1c1ccc(Cl)cc1)(c1ccccc1)c1ccccc1 (relative stereo)
Mu-type opioid receptor [1]
  Ki: 12.3 nM

## CN(C)C(=O)C(CCN[C@@H]1C[C@H]1c1ccc(F)cc1)(c1ccccc1)c1ccccc1 (relative stereo)
Mu-type opioid receptor [1]
  Ki: 47 nM

## CCC1(CC)CC(OCCCN2CCN(c3cccc(Cl)c3Cl)CC2)(c2ccccn2)CCO1 (stereo not given)
D(3) dopamine receptor [2]
  Ki: 21.7 nM
Mu-type opioid receptor [1]
  Ki: 2270 nM
D(2) dopamine receptor
  Ki: 122 nM

## Clc1cccc(N2CCN(CCCOC3(c4ccccn4)CCOCC3)CC2)c1Cl
Mu-type opioid receptor [1]
  Ki: 1750 nM

## CN(C)C(=O)C(CCN(CCO)[C@@H]1C[C@H]1c1ccc(Cl)cc1)(c1ccccc1)c1ccccc1 (relative stereo)
Mu-type opioid receptor [1]
  Ki: 26.9 nM
D(2) dopamine receptor
  Ki: 7330 nM

## CCCN(CCC(C(=O)N(C)C)(c1ccccc1)c1ccccc1)[C@@H]1C[C@H]1c1ccc(Cl)cc1 (relative stereo)
Mu-type opioid receptor [1]
  Ki: 31.2 nM

## Clc1ccc([C@@H]2C[C@H]2NCCC2(c3ccccn3)CCOCC2)cc1 (relative stereo)
Mu-type opioid receptor [1]
  Ki: 1580 nM

## CN(C)C(=O)C(CCN1CCC(CCN2CCN(c3cccc(Cl)c3Cl)CC2)C1)(c1ccccc1)c1ccccc1 (stereo not given)
[10]
  Emax: 14.6%
Mu-type opioid receptor [11]
  EC50: 470 nM
D(3) dopamine receptor [2]
  Ki: 20.2 nM
Mu-type opioid receptor [12]
  EC50: 0.658 µM
D(3) dopamine receptor [13]
  EC50: 41.7 nM
Mu-type opioid receptor [14]
  EC50: 158 nM
[15]
  Emax: 10.5%
[16]
  Emax: 85.4%
Mu-type opioid receptor [1]
  Ki: 23.5 nM
D(2) dopamine receptor
  Ki: 117 nM

## Clc1cccc(N2CCN(CCC3(c4ccccn4)CCOCC3)CC2)c1Cl
Mu-type opioid receptor [4]
  EC50: 1590 nM
Mu-type opioid receptor [5]
  EC50: 6.48 µM
Mu-type opioid receptor [7]; read-out: EC50
  EC50: 848 nM
Mu-type opioid receptor [1]
  Ki: 691 nM

## CN(C)C(=O)C(CCN1C[C@H](F)C[C@H]1C(=O)NCCCCN1CCN(c2cccc(C(F)(F)F)n2)CC1)(c1ccccc1)c1ccccc1
Mu-type opioid receptor [12]
  EC50: 5.75 µM
Mu-type opioid receptor [14]
  EC50: 1160 nM
Mu-type opioid receptor [1]
  Ki: 192 nM

## FC(F)(F)c1cccc(N2CCN(CCC3(c4ccccn4)CCOC4(CCCC4)C3)CC2)n1 (stereo not given)
D(3) dopamine receptor [2]
  Ki: 734 nM
Mu-type opioid receptor [1]
  Ki: 166 nM
D(2) dopamine receptor
  Ki: 5430 nM

## CC1CCC(CN2CCN(c3cccc(Cl)c3Cl)CC2)CN1CCC(C(=O)N(C)C)(c1ccccc1)c1ccccc1 (stereo not given)
D(3) dopamine receptor [2]
  Ki: 309 nM
Mu-type opioid receptor [1]
  Ki: 867 nM
D(2) dopamine receptor
  Ki: 146 nM

## CCc1cc(Cl)c(OC)c(N2CCN(C[C@@H]3C[C@@H](O)CN3CCC(C(=O)N(C)C)(c3ccccc3)c3ccccc3)CC2)c1
[10]
  Emax: inactive
[17]
  Activity: inactive
D(3) dopamine receptor [2]
  Ki: 111 nM
D(3) dopamine receptor [8]
  IC50: 2950 nM
D(3) dopamine receptor [8]; hek293t
  EC50: 2960 nM
[18]
  Activity: inactive
D(3) dopamine receptor [13]
  EC50: 25.4 nM
Mu-type opioid receptor [14]
  EC50: 3310 nM
[15]
  Activity: inactive
[16]
  Emax: 86.1%
Mu-type opioid receptor [1]
  Ki: 377 nM
D(2) dopamine receptor
  Ki: 870 nM
